Values after ≈ are worked out from the molar mass of the structure shown. Positions of bridges follow the written chain, without caps; N, C: chain ends. Non-standard residues stand in square brackets, D forms with d. Residues, ends and D or L forms follow the SMILES beside them. *: point of attachment. Heptanoyl(6-Me) = CC(C)CCCCC(=O)*; Dab = NCC[C@H](N)C(=O)O
Key:
VISA = assay: MIC, broth microdilution; type: cell-based, Staphylococcus aureus; conditions: gold complexes and antibiotics, 24 h
Summary of the method: (§1)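 Broth microdilution per CLSI guidelines in 96-well plates with test compound, incubated at 37 °C for 24 h. Growth was read on a microplate reader.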

CREC (Clinical) = assay: MIC, broth microdilution; type: cell-based, Escherichia coli; conditions: 24 h; for MIC, CREC (Clinical): gold complexes and antibiotics; for MIC: Escherichia coli, read-out: MIC, CREC (Clinical)
Summary of the method: as §1

CRKP [1] = assay: MIC, broth microdilution; type: cell-based, Klebsiella pneumonia; conditions: 24 h; for MIC, CRKP: gold complexes and antibiotics; for MIC: Klebsiella pneumoniae, read-out: MIC, CRKP
Summary of the method: as §1

CREC = assay: MIC, broth microdilution; type: cell-based, Escherichia coli; conditions: 24 h; for MIC, CREC: gold complexes and antibiotics; for MIC: Escherichia coli, read-out: MIC, CREC
Summary of the method: as §1

CRKP (Clinical) = assay: MIC, broth microdilution; type: cell-based, Klebsiella pneumonia; conditions: 24 h; for MIC, CRKP (Clinical): gold complexes and antibiotics; for MIC: Klebsiella pneumoniae, read-out: MIC, CRKP (Clinical)
Summary of the method: as §1

CRAB (Clinical) = assay: MIC, broth microdilution; type: cell-based; conditions: 24 h; for MIC, CRAB (Clinical): gold complexes and antibiotics; for MIC: read-out: MIC, CRAB (Clinical)
Summary of the method: as §1

CRPA = assay: MIC, broth microdilution; type: cell-based, Pseudomonas aeruginosa; conditions: 24 h; for MIC, CRPA: gold complexes and antibiotics; for MIC: Pseudomonas aeruginosa, read-out: MIC, CRPA
Summary of the method: as §1

CRPA (Clinical) = assay: MIC, broth microdilution; type: cell-based, Pseudomonas aeruginosa; conditions: 24 h; for MIC, CRPA (Clinical): gold complexes and antibiotics; for MIC: Pseudomonas aeruginosa, read-out: MIC, CRPA (Clinical)
Summary of the method: as §1

recombinant CRKP GR = assay: Inhibition of recombinant CRKP GR; type: biochemical, Klebsiella pneumonia
Summary of the method: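 Purified CRKP GR (final 2 nM) in 50 mM Tris-HCl pH 7.5 with 2 mM EDTA was preincubated with test compound at 37 °C for 30 min. GSSG and NADPH were then added, with A340 read at 10 s and after 5 min at 37 °C. Ki came from varying GSSG 0–5 mM and compound 0–20 μM under a competitive model. Reversibility: 30 min RT exposure, then NAP-5 desalting (1 mM GSSG, 300 μM NADPH) or 4 °C, 4 h dialysis (15,000 Da cutoff).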

DNA from CRKP = assay: DNA degradation assay; set-up: species or system Klebsiella pneumonia; conditions: purified CRKP DNA, 30 min
Summary of the method: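 Genomic DNA extracted from CRKP with a kit and checked by micro-spectrophotometry and agarose gel. DNA mixed with varying concentrations of test compound on ice for 30 min, also with 10 mM H2O2 for 30 min. DNA (30 ng/μL) additionally incubated with 40 μM for 2 h on ice. Degradation read by EB-stained polyacrylamide gel electrophoresis.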

CRKP [2] = assay: Time-killing assay; type: cell-based, Klebsiella pneumonia; conditions: 0-80 μM
Summary of the method: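 Overnight CRKP culture diluted 2000-fold and grown to OD600 0.4–0.6, then diluted to OD600 0.1 and plated in 96-well format. Test compound added at 0, 10, 20, 40 or 80 μM. Growth read hourly by microplate reader for 12 h.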

CRKP [3] = assay: Cell membrane integrity; type: cell-based, Klebsiella pneumonia; conditions: 0-40 μM, 4 h, vs control
Summary of the method: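 Membrane integrity read from PI uptake: CRKP exposed to test compound at 0, 10, 20 or 40 μM, then analysed by single-parameter flow cytometry collecting 100,000 cells per sample.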

CRKP [4] = assay: Intracellular superoxide radical detection; type: cell-based, Klebsiella pneumonia; conditions: 4 h
Summary of the method: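 Mid-log CRKP (OD600 0.6) loaded with DHE for 20 min at 37 °C with shaking, treated with test compound at 0, 10, 20 or 40 μM for 4 h, and washed three times in ice-cold PBS. Flow cytometry collected 100,000 cells. For HPLC, cells at OD600 0.3 took up 20 μM DHE for 20 min, were exposed to 0 or 80 μM for 4 h and washed, with synthesized 2-OH E+ as reference.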

CRKP [5] = assay: Checkerboard microdilution assay; type: cell-based, Klebsiella pneumonia; conditions: for MIC of antibiotic: antibiotic alone; for FIC index (Au10): antibiotic in combination with Au10, CRKP; for FIC index (Au17): antibiotic in combination with Au17, CRKP; for FIC index (Auranofin): antibiotic in combination with auranofin
Summary of the method: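 Checkerboard: overnight cultures diluted 1000-fold, regrown to mid-log phase (OD600 0.6), diluted per CLSI and seeded in 96-well plates. Varying concentrations of gold test compound combined with varying antibiotic concentrations. Incubated 37 °C for 24 h, growth read at OD600. FICI calculated by a previously described method.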

cellular GR in CRKP = assay: Cellular GR activity assay; type: cell-based, Klebsiella pneumonia; conditions: CRKP treated 4 h, GR assay kit
Summary of the method: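 CRKP overnight culture diluted and regrown to mid-log phase (OD600 0.6), then treated with test compound. Cellular glutathione reductase activity measured with a commercial GR activity kit.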

cellular TrxR in CRKP = assay: Cellular TrxR activity assay; type: cell-based, Klebsiella pneumonia; conditions: read-out: IC50, cellular TrxR; CRKP treated 4 h, TrxR assay kit
Summary of the method: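 Overnight CRKP culture diluted and regrown to mid-log phase (OD600 0.6). Suspensions exposed to test compound at 0, 2.5, 5, 10 or 20 μM for 4 h. Cellular TrxR activity measured with a commercial TrxR activity kit.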

recombinant CRKP TrxR = assay: Inhibition of recombinant CRKP TrxR; type: biochemical, Klebsiella pneumonia; conditions: read-out: IC50, recombinant CRKP TrxR; DTNB reduction assay
Summary of the method: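 TrxR activity read by DTNB reduction assay (NADPH plus DTNB, A412 change over 5 min at 37 °C). Ki came from varying DTNB 0–2 mM and test compound 0–40 μM, fitted to a competitive inhibition model. Reversibility: NADPH-prereduced enzyme (100 μM, 10 min) was treated with 30 μM compound for 30 min, then NAP-5 desalted. Alternatively, after 30 min RT exposure, enzyme was dialysed 4 h at 4 °C (15,000 Da cutoff).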

CRKP [6] = assay: Murine peritonitis infection model; type: in vivo, BALB/c mice; conditions: six mice per group, treated 1 h after i.p. CRKP
Summary of the method: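 Female BALB/c mice (18–20 g) randomized, six per group, and given 200 μL CRKP suspension i.p. Treatment began 1 h after infection: saline/PBS control, comparator antibiotic or test compound. Survival recorded over 48 h.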

| SMILES | MIC, VISA (VISA) | MIC, CREC (Clinical) (CREC (Clinical)) | MIC, CRKP (CRKP [1]) | MIC, CREC (CREC) | MIC, CRKP (Clinical) (CRKP (Clinical)) | MIC, CRAB (Clinical) (CRAB (Clinical)) | MIC, CRPA (CRPA) | MIC, CRPA (Clinical) (CRPA (Clinical)) | MIC of antibiotic (CRKP [5]; CRKP) | FIC index (Au10) (CRKP [5]) | FIC index (Au17) (CRKP [5]) | FIC index (Auranofin) (CRKP [5]; CRKP) | MIC (CREC (Clinical)) | MIC (CRKP [1]) | MIC (CREC) | MIC (CRKP (Clinical)) | MIC (CRAB (Clinical)) | MIC (CRPA) | MIC (CRPA (Clinical)) | other results |
| --- | --- | --- | --- | --- | --- | --- | --- | --- | --- | --- | --- | --- | --- | --- | --- | --- | --- | --- | --- | --- |
| COc1ccc2ccc([O-])c(C=NC3CCCCC3N=Cc3cc(F)ccc3[O-])c2c1.F[P-](F)(F)(F)(F)F.[Au+3] [Au4, [1-((E)-(((1S,2R)-2-(((E)-5-fluoro-2-hydroxybenzylidene)amino)cyclohexyl)imino)methyl)-7-methoxynaphthalen-2-ol] Au(III) hexafluorophosphate] | >20 µM | 20 µM | 10 µM | 20 µM | 10 µM | >20 µM | >20 µM | >20 µM | – | – | – | – | – | – | – | – | – | – | – | – |
| CC(=O)OC[C@H]1O[C@@H]([S-])[C@H](OC(C)=O)[C@@H](OC(C)=O)[C@@H]1OC(C)=O.CCP(CC)CC.[Au+] [Auranofin] | 0.5 µM | >20 µM | >20 µM | >20 µM | >20 µM | 20 µM | >20 µM | >20 µM | – | – | – | – | – | – | – | – | – | – | – | inhibition of recombinant GR at 40 μM (recombinant CRKP GR): did not exhibit inhibitory effects; DNA degradation (gel electrophoresis) (DNA from CRKP): did not demonstrate DNA degradation effect; bacterial growth over 12 h (CRKP [2]): only a marginal inhibitory effect; PI red fluorescence intensity (membrane integrity) (CRKP [3]): did not show a significant difference; 2-OH E+ formation (HPLC) (CRKP [4]; 80 μM): no detectable 2-OH E^+; intracellular ROS (superoxide, DHE probe) (CRKP [4]; 10, 20, 40 μM, vs control): did not induce ROS generation; interaction with cefepime or meropenem (CRKP [5]; checkerboard, CRKP): did not exhibit any synergistic interaction; IC50, cellular GR (cellular GR in CRKP): did not show any inhibitory effects; IC50 (cellular TrxR in CRKP): 11.6 µM; IC50 (recombinant CRKP TrxR): 27.2 µM |
| CO/N=C(\C(=O)N[C@@H]1C(=O)N2C(C(=O)[O-])=C(C[N+]3(C)CCCC3)CS[C@H]12)c1csc(N)n1 [Cefepime] | – | – | – | – | – | – | – | – | 20 µM | 0.45 | 0.70 | 0.525 | – | – | – | – | – | – | – | MIC of antibiotic in the presence of Au10 (CRKP [5]; Au10 2 μM, CRKP): 5 µM |
| CC(C)CCCCC(=O)N[C@@H](CCN)C(=O)N[C@H](C(=O)N[C@@H](CCN)C(=O)N[C@H]1CCNC(=O)[C@H]([C@@H](C)O)NC(=O)[C@H](CCN)NC(=O)[C@H](CCN)NC(=O)[C@H](CC(C)C)NC(=O)[C@@H](CC(C)C)NC(=O)[C@H](CCN)NC1=O)[C@@H](C)O [Colistin B] ({Heptanoyl(6-Me)}-[Dab]T[Dab][Dab][Dab][dL]L[Dab][Dab]T; lactam 4-C) | – | – | – | – | – | – | – | – | – | – | – | – | 1 µM (≈ 1.16 µg/mL) | 50 µM (≈ 57.8 µg/mL) | 1 µM (≈ 1.16 µg/mL) | 100 µM (≈ 116 µg/mL) | 3 µM (≈ 3.47 µg/mL) | 3 µM (≈ 3.47 µg/mL) | 3 µM (≈ 3.47 µg/mL) | mice surviving more than 24 h (CRKP [6]): no mice |
| C[C@@H](O)[C@H]1C(=O)N2C(C(=O)O)=C(SCCN=CN)C[C@H]12 [Imipenem] | – | – | – | – | – | – | – | – | – | – | – | – | 100 µM (≈ 29.9 µg/mL) | 200 µM (≈ 59.9 µg/mL) | 50 µM (≈ 15 µg/mL) | 100 µM (≈ 29.9 µg/mL) | 200 µM (≈ 59.9 µg/mL) | 200 µM (≈ 59.9 µg/mL) | 100 µM (≈ 29.9 µg/mL) | – |
| C[C@@H](O)[C@H]1C(=O)N2C(C(=O)O)=C(S[C@@H]3CN[C@H](C(=O)N(C)C)C3)[C@H](C)[C@H]12 [Meropenem] | – | – | – | – | – | – | – | – | 40 µM | 0.35 | 0.45 | 0.625 | – | – | – | – | – | – | – | – |

— article PMC12433486 (Redox Biology, 2025)
